1 compound from PMC7335720 (Saudi Pharmaceutical Journal : SPJ, 2020) can be followed below.

This data set is described as follows: Pharmacokinetic study after single oral dose in rabbits. It is filed as in vivo. The settings on record: male, rabbit, plasma, 2.58 mg/kg. Put shortly: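 Twelve healthy fasted male rabbits (≈1.5 kg), 12 h fast, two groups. Single oral dose suspended in CMC: 2.58 mg/kg parent drug, or 6.45 mg/kg conjugate (2.58 mg/kg drug-equivalent). Water after 1 h. Plasma deproteinised with acetonitrile and filtered, then HPLC-UV at 248 nm (acetonitrile:water 50:50, isocratic, 1 mL/min) against a 1–50 μg/mL standard curve. AUC by linear trapezoidal method.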

Take `CC(C(=O)O)c1ccc(-c2ccccc2)c(F)c1` (stereo not shown) [Standard FLB, 2-(3-fluoro-4-phenylphenyl)propionic acid]: the AUC(0-inf) (in general, the area under the concentration-time curve extrapolated to infinity) amounted to 190 ± 4 µg·h/mL; the Cmax (commonly the peak of the concentration-time curve) was found to be 37300 ng/mL; the half-life (commonly the time needed for the level to fall by half in the phase considered) is 4.6 ± 0.19 h; the k el was 4.17e-05 s⁻¹.
